# Values joined by “and” are separate entries in the source; they are usually repeats but may differ in a detail not shown here. Identical values can stand only once. Like-named read-outs stand apart in the source and are kept apart here.
# What was measured:
# [1] = system: voltage-gated Na+ channels in CAD cells; experiment: Frequency; assay type: cell-based; settings: 10 Hz; for Pulse in the train at which use-dependent block was first observed: 30-pulse train
# In short: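 CAD cells were whole-cell clamped at −80 mV and given a train of 30 pulses (20 ms to −10 mV) at 10 Hz, with test compound (100, 8.5 or 15 μM) or control. Available current was the peak at pulse N divided by the pulse 1 peak. 5–7 cells per condition, averaged ± SEM.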
# [2] = system: voltage-gated Na+ channels in CAD cells; experiment: Development of inhibition/slow inactivation of Na+ currents in CAD cells; assay type: cell-based; settings: vehicle 0.52 ± 0.09
# [3] = system: voltage-gated Na+ channels in CAD cells; experiment: Recovery of Na+ channels from inactivation/block in CAD cells; assay type: cell-based; settings: vs control
# In short: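 CAD cells under whole-cell clamp, test compound (100, 8.5 or 15 μM) or control. Cells were held at −120 mV and depolarized to 0 mV, for 5 s (slow inactivation) or a 10 ms prepulse. They were then returned to −120 mV for a variable recovery interval before a test step to 0 mV. Sweeps ran at 0.5 Hz for short recoveries and slower for longer ones.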
# [4] = system: voltage-gated Na+ channels in CAD cells; settings: earlier study; cited from earlier work
# [5] = system: voltage-gated Na+ channels in CAD cells; settings: 30 μM; cited from earlier work
# [6] = system: voltage-gated Na+ channels in CAD cells; assay type: cell-based; settings: for Maximal fraction of current unavailable by depolarization: 20 mV, control 0.42 ± 0.02
# [7] = system: voltage-gated Na+ channels in CAD cells; assay type: cell-based
# In short: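 Steady-state fast inactivation in whole-cell clamped CAD cells used a 500 ms conditioning pulse. Test compound ranged 0.3–500 μM; control was DMSO vehicle. Recordings were taken 3–4 min after break-in and compared with drug-free cells. V1/2 and k came from single Boltzmann fits of each recording, averaged as mean ± SEM. n = 7 for V1/2, n = 6 for τinact. Student's t-test vs DMSO.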
# [8] = system: tibial-nerve injury (TNI) mechanical hypersensitivity; experiment: Tibial-nerve injury; assay type: in vivo, Sprague–Dawley rats; settings: rats, 10 mg/kg i.p.
# [9] = system: formalin-induced pain, chronic (late-phase) inflammatory pain; experiment: Formalin-induced pain model; assay type: in vivo; settings: mouse, i.p., the lower the percent the more effective the compound
# [10] = system: site 2 sodium channel; experiment: Site 2 sodium channel binding; settings: 10 μM, Cerep, data not shown
# [11] = system: E18 rat cortical neurons; experiment: KCl-induced Ca2+ influx, Fura-2 imaging; assay type: cell-based; settings: 100 μM, 46.5 mM KCl
smiles,measurement,setting,value
"COC[C@@H](NC(C)=O)C(=O)NCc1ccccc1 [(R)-4, Lacosamide, reference compound]",Peak current lower than control at the last pulse (pulse 30),[1]; 100 μM,~ 9%
same,Pulse in the train at which use-dependent block was first observed,[1]; 100 μM,~19 pulse
same,Fraction of current available at 8 s prepulse duration,[2]; 100 μM,0.32 ± 0.01
same,Time course of recovery from the 10-ms depolarization,[3]; 100 μM,not different from control
same,Recovery kinetics after 5 s depolarization (slow inactivation induced),"[3]; 100 μM, significant between 100–512 ms",slowed recovery kinetics
same,Inhibition of peak Na+ currents,[4],~ 40%
same,Shift in V1/2 of fast inactivation,[5],0.7 mV
COC[C@@H](NC(C)=O)C(=O)NCc1ccc(OCc2cccc(F)c2)cc1 [(R)-7],Fraction of current available at −50 mV,"[6]; 30 μM, vs cells without drug",significantly decreased the fraction of current available
same,Maximal fraction of current unavailable by depolarization,[6]; 30 μM,0.91 ± 0.01
same,Time constant for inactivation (τinact),"[7]; 0.3 μM, DMSO 1.32 ± 0.12 ms",0.73 ± 0.05 ms
same,Shift in V1/2 of fast inactivation in the hyperpolarizing direction,[7]; 30 μM,~ 21.4 mV and 21.4 mV
same,V1/2 value for fast inactivation,"[7]; 30 μM, DMSO −63.2 ± 0.9 mV",−84.6 ± 1.2 mV
same,Peak current lower than control at the last pulse (pulse 30),[1]; 8.5 μM,40%
same,Pulse in the train at which use-dependent block was first observed,[1]; 8.5 μM,3 pulse
same,Fraction of current available at 8 s prepulse duration,[2]; 8.5 μM,0.20 ± 0.04
same,Time course of recovery from the 10-ms depolarization,[3]; 8.5 μM,slight slowing
same,Recovery kinetics after 5 s depolarization (slow inactivation induced),"[3]; 8.5 μM, significant between 100 ms to 2 s",slowed recovery kinetics
same,Reversal of tactile hypersensitivity,"[8]; 14 days after TNI, 1 hour after administration",~ 90%
same,Mechanical withdrawal thresholds 24 hours after injection,"[8]; four weeks after TNI, 24 hours",returned to pre-drug levels
same,"Protection vs control, chronic (late-phase) inflammatory pain",[9]; 15 mg/kg,44%
COC[C@@H](NC(C)=O)C(=O)NCc1ccc(COc2ccccc2F)cc1 [(R)-10],Fold lower IC50 for slow inactivation compared with (R)-4 (85 μM),[6],16 fold
same,Maximal fraction of current unavailable by depolarization,[6]; 100 μM,0.90 ± 0.007
same,Shift in V1/2 of fast inactivation in the hyperpolarizing direction,[7]; 100 μM,17.6 mV
same,"Displacement, site 2 sodium channel binding",[10],31–46%
COC[C@@H](NC(C)=O)C(=O)NCc1ccc(-c2cccc(F)c2)cc1 [(R)-11],Maximal fraction of current unavailable by depolarization,[6]; 30 μM,0.94 ± 0.004
same,Shift in V1/2 of fast inactivation in the hyperpolarizing direction,[7]; 30 μM,8.0 mV
same,Peak current lower than control at the last pulse (pulse 30),[1]; 15 μM,45%
same,Pulse in the train at which use-dependent block was first observed,[1]; 15 μM,3 pulse
same,Fraction of current available at 8 s prepulse duration,[2]; 15 μM,0.12 ± 0.04
same,Time course of recovery from the 10-ms depolarization,[3]; 15 μM,not different from control
same,Recovery kinetics after 5 s depolarization (slow inactivation induced),"[3]; 15 μM, significant between 100 ms to 2 s",slowed recovery kinetics
same,"Protection vs control, chronic (late-phase) inflammatory pain",[9]; 12 mg/kg,97%
same,"Displacement, site 2 sodium channel binding",[10],31–46%
COC[C@H](NC(C)=O)C(=O)NCc1ccccc1 [(S)-4],Inhibition of Ca2+ amplitude (KCl-induced Ca2+ influx),[11],13.74 ± 1.26%
same,Inhibition of peak Na+ currents,[4],no inhibition
COC[C@H](NC(C)=O)C(=O)NCc1ccc(OCc2cccc(F)c2)cc1 [(S)-7],Fraction of current available at −50 mV,[6]; 500 μM (highest dose),reduced the available current but not to the extent observed with (R)-7
same,Potential above which (more depolarized) slow inactivation was observed,[6]; 5 s conditioning prepulses,> −80 mV
same,Maximal fraction of current unavailable by depolarization,[6]; 500 μM,0.76 ± 0.02
same,Shift in V1/2 of fast inactivation in the hyperpolarizing direction,[7]; 500 μM,19.9 mV

# Reference: paper PMC3134314 (ACS chemical neuroscience, 2011)
